Screening data: PubChem, Broad Institute
Shown are actives, neighbours in structure and some others; about 1.7% of the full set was active somewhere.
CFTR F508del cor – correctors of CFTR F508del function in bronchial epithelial cells. CFBE cells, YFP halide quenching; stimulated with forskolin plus potentiator P3; % fluorescence drop versus neutral controls. activity (quench increase), % at 7.58 µM. 350,000 compounds, 0.36% hits;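 active means mean added fluorescence quench of at least 8% versus neutral control, with both replicates also reaching 8%; inconclusive means only one of the mean or replicate conditions met; inactive means mean below 8% and not both replicates reaching 8%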;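 further: cells transiently co-express mutant CFTR-F508del with the halide-sensitive YFP; corrector assay measuring rescue of mutant channel to the surface after 24 h compound exposure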
CAL PDZ FP-1 – blocks peptide binding to human CAL PDZ domain | Q9HD26 | purified CAL PDZ, TMR-peptide fluorescence polarization, 1 h | inhibition, % at 20 µM | 330,000 compounds, 0.02% hits | AID 504414;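 active means highest replicate inhibition of at least 40%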
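Material: tagged CAL PDZ domain; buffer or medium: 25 mM sodium phosphate pH 7.4, 150 mM NaCl, TCEP, IgG, Thesit; compound dosing: single point, 20 µM; schedule: 1 h incubation at room temperature before polarization reading; measured by: FP readout, S and P plane fluorescence; read-out basis: percent inhibition from loss of millipolarization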
ARNT TACC3 PPI – ARNT/TACC3 interaction disruption | Q9Y6A5 | inhibition, % at 9.99 µM | AID 623870 | 390,000 compounds, 0.66% hits | AlphaScreen His-ARNT PAS-B/GST-TACC3 binding, luminescence; TACC3 fragment carries E629A point mutation;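 active means mean inhibition of replicates at least 50% and at least half of replicates each reaching 50%; inconclusive means half or more replicates reach 50% but mean below 50%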
CAL PDZ FP-2 – CAL PDZ (human) peptide binding inhibition | Q9HD26 | 300,000 compounds, 0.92% hits | purified CAL PDZ, TMR-peptide fluorescence polarization, 1 h | inhibition, % at 24.9 µM | AID 602252;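 active means mean inhibition of at least 30% with at least half of replicates also reaching 30%; inconclusive means no clear call, values can overlap the other calls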
miR122 inh – blocks miR-122 activity in Huh7 sensor cells; AID 602342; 340,000 compounds, 0.3% hits; activation (reporter increase), % at 12.5 µM; Huh7 miR-122 Renilla luciferase sensor, 48 h; neutral wells = 0, positive control = 100;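 active means mean replicate activation score at least 90 and every replicate individually at or above 90; inconclusive means only one of the two criteria met; inactive means neither criterion met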;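 further: higher luciferase means less miR-122 activity so hits act as miR-122 inhibitors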
PGC1a acetyl inh – lowers PGC1a acetylation signal in U2OS cells. 350,000 compounds, 0.17% hits. AID 651687. inhibition, % at 15.6 µM. AlphaScreen anti-acetyl-lysine; with virally co-expressed GCN5 acetyltransferase;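 active means every replicate shows inhibition of at least 40%; inconclusive means mean inhibition at least 40% but some replicate below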
Numbers stand for hits; - = inactive; ? = inconclusive; . = no result given.

SMILES | CFTR F508del cor | CAL PDZ FP-1 | ARNT TACC3 PPI | CAL PDZ FP-2 | miR122 inh | PGC1a acetyl inh
O=C(N/N=C/c1c(O)n(-c2ccccc2)c(=S)[nH]c1=O)c1ccccc1 | - | - | 63.6 | . | - | -
CN(C)C(=O)On1c(-c2ccccc2)nc2ccc(Cl)cc21 | . | - | - | - | - | -
CC(O)C1C=CC=CC(=O)OC2CC3OC4C5OC5(C)C(O)CC4(COC(=O)C(O)C(C)CCO1)C2(C)C31CO1 (centres undefined) | - | - | - | - | - | 86.9
COc1ccc(Nc2ncc(C(=O)N3CCC4(CC3)OCCO4)c3ccccc23)cc1 | . | - | - | 79.6 | - | -
CC1(C)CC(=O)C(C2(O)C(=O)NC(=O)NC2=O)=C(O)C1 | . | - | 22.9 | - | - | -
COC(=O)[C@@H]1[C@@H](CO)[C@@H]2Cn3c(ccc(C4=CCCCC4)c3=O)[C@H]1N2C(=O)NC(C)C | - | . | - | . | - | -
O=C(Cc1ccccn1)N1CCCCN2[C@H](CO)[C@H](c3ccc(C#Cc4ccccc4)cc3)[C@H]2C1 | - | . | - | . | - | -
CC/C(CC(c1ccccc1)c1c(O)c2ccccc2oc1=O)=N\NC(N)=S (centres undefined) | . | - | - | 65.4 | . | .
O=C(N/N=C/c1c(O)n(-c2ccccc2)c(=O)[nH]c1=O)c1ccncc1 | . | - | 71.5 | - | - | -
CN1/C(=C\C=C2C(=O)NC(=O)NC2=O)C(C)(C)c2ccccc21 | ? | - | - | . | . | -
Cn1c(O)c(/C=N/NC(=O)c2ccncc2)c(=O)[nH]c1=S | - | . | . | . | - | -
COc1ccc(C#Cc2ccc([C@@H]3[C@H](CO)N4CCCCN(C(=O)Cc5cccnc5)C[C@@H]34)cc2)cc1 | - | . | - | . | - | -
CC(=Nc1c(C)n(C)n(-c2ccccc2)c1=O)c1c(O)n(Cc2ccccc2)c(=O)[nH]c1=O | . | - | - | - | - | -
Cc1ccc(-n2c(O)c(C=NC3CCCC3)c(=O)[nH]c2=O)c(C)c1 | . | - | - | 48.5 | - | -
CC1(C)OC(c2ccccc2)=C/C(=C/C=C2C(=O)NC(=O)NC2=O)O1 | 14.0 | - | - | - | . | .
O=C(O)[C@@H]1[C@@H](CO)[C@@H]2Cn3c(ccc(C4=CCCC4)c3=O)[C@H]1N2C(=O)Cc1ccccn1 | - | . | - | . | - | .
CC1=CC2OC3CC4OC(=O)C=CC=CC(C(C)O)OCC(O)C5(C)OC5C(=O)OCC2(CC1O)C4(C)C31CO1 (centres undefined) | - | - | - | - | - | 87.1
CC1=CC2OC3CC4OC(=O)C=CC=CC(=O)OCCC(C)C(O)C(=O)OCC2(CC1)C4(C)C31CO1 (centres undefined) | - | - | - | - | - | 77.4
O=C(Cc1cccnc1)N1CCCCN2[C@@H](CO)[C@@H](c3ccc(C#CC4CC4)cc3)[C@@H]2C1 | - | . | . | . | - | -
COc1ccc(C#Cc2ccc([C@@H]3[C@@H](CO)N4CCCCN(C(=O)Cc5cccnc5)C[C@H]34)cc2)cc1 | - | . | - | . | - | -
Cc1c(N=Nc2c(O)[nH]c(=O)[nH]c2=O)c(=O)n(-c2ccccc2)n1C | - | - | 65.4 | - | - | -
Cc1c(N=Cc2c(O)n(C)c(=O)[nH]c2=O)c(=O)n(-c2ccccc2)n1C | - | . | . | . | - | -
COc1ccc(/C=C2\C(=O)NC(=S)N(C)C2=O)cc1C | - | - | 54.5 | - | . | -
O=C(Cc1ccccc1)N1CCCCN2[C@H](CO)[C@H](c3ccc(C#CC4(O)CCCC4)cc3)[C@@H]2C1 | - | . | - | . | - | -
Cc1ccsc1/C=C1\C(=O)NC(=S)N(C)C1=O | - | - | - | . | - | -
SMILES | CFTR F508del cor | CAL PDZ FP-1 | ARNT TACC3 PPI | CAL PDZ FP-2 | miR122 inh | PGC1a acetyl inh
COC(=O)[C@@H]1[C@@H](CO)[C@@H]2Cn3c(cccc3=O)[C@H]1N2C(=O)C1CCCC1 | - | . | - | . | - | .
COc1ccc(CCn2c(O)c(/C=N/NC(=O)c3ccncc3)c(=O)[nH]c2=O)cc1OC | . | - | 76.2 | - | . | .
COCCn1c(O)c(/C=N/NC(=O)CSC(=S)N2CCCC2)c(=O)[nH]c1=S | - | - | 61.0 | - | . | .
Cc1ccc(-n2c(O)c(C=NC3CCCCC3N)c(=O)[nH]c2=O)cc1C (centres undefined) | . | - | - | - | - | -
COc1ccc(-c2nc3ccccc3n2OC(=O)N(C)C)cc1 | . | . | - | - | 113.9 | -
CC1CC(C)(O)CC(C(O)CC2CC(=O)NC(=O)C2)C1=O (centres undefined) | - | - | - | - | - | 76.9
CCCCn1c(O)c(/C=N/NC(=O)c2ccncc2)c(=O)[nH]c1=S | - | - | 60.3 | - | - | -
CCOC(=O)[C@]12Cc3ccc(C)cc3[C@H]1N(C1CCCCC1)C(=O)c1ccccc12 | - | . | . | . | . | .
N#Cc1cccc(-c2ccc([C@@H]3[C@@H](CO)N4CCCCN(C(=O)Cc5ccccc5)C[C@@H]34)cc2)c1 | - | . | - | . | - | -
Cc1c(N=Nc2c(O)n(-c3ccc(Br)cc3)c(=O)[nH]c2=O)c(=O)n(-c2ccccc2)n1C | - | - | 61.1 | . | - | -
COC(=O)[C@@H]1[C@@H](CO)[C@@H]2Cn3c(ccc(-c4ccccc4F)c3=O)[C@H]1N2Cc1ccncc1 | - | . | - | . | - | -
CCOC(=O)[C@]12Cc3ccc(C)cc3[C@H]1N(C1CCCCC1)C(=O)c1cc(OC)ccc12 | 20.0 | . | . | . | . | .
CC1CCOC(=O)C=CC=CC(=O)OC2CC3OC4C5OC5(C)C(O)CC4(COC(=O)C1O)C2(C)C31CO1 (centres undefined) | - | - | - | - | - | 76.8
O=C(Cc1ccccn1)N1CCCCN2[C@H](CO)[C@@H](c3ccc(C#Cc4ccccc4)cc3)[C@@H]2C1 | - | . | - | . | - | -
C[C@@H]1CN([C@@H](C)CO)C(=O)c2c(c3ccccc3n2C)-c2ccccc2CO[C@H]1CN(C)C(=O)Oc1ccccc1 | - | . | . | . | . | .
C=CCn1c(O)c(/C=N/NC(=O)c2ccncc2)c(=O)[nH]c1=O | - | - | 77.8 | - | . | -
O=C(O)[C@@H]1[C@@H](CO)[C@@H]2Cn3c(cccc3=O)[C@H]1N2C(=O)c1ccccc1 | . | . | - | . | . | .
COc1cccc(-c2ccc([C@H]3[C@@H](CO)N4CCCCN(C(=O)Cc5ccncc5)C[C@@H]34)cc2)c1 | - | . | - | . | - | -
O=C(O)[C@@H]1[C@@H](CO)[C@@H]2Cn3c(ccc(-c4cncnc4)c3=O)[C@H]1N2C(=O)NC1CCCC1 | - | . | - | . | - | .
N#Cc1cccc(-c2ccc([C@H]3[C@H]4CN(C(=O)Cc5ccccc5)CCCCN4[C@H]3CO)cc2)c1 | - | . | - | . | - | -
CCCCCCC(=O)N/N=C/c1c(O)n(CCCC)c(=S)[nH]c1=O | - | - | - | - | - | -
Cn1c(O)c(/C=N/NC(=O)c2ccncc2)c(=O)n(C)c1=S | - | - | 59.2 | . | - | -
